According to ChEMBL document CHEMBL1142981, “Identification and synthesis of a novel selective partial PPARdelta agonist with full efficacy on lipid metabolism in vitro and in vivo” (J Med Chem, 2007):

Columns and labels:
[1] = Half life in Sprague-Dawley rat at 0.45 mg/kg, po; format: ADME, organism-based; design: dose 0.45 mg/kg, route oral; details: in vivo
Procedure, shortened: (§1)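 Male SD rats, single oral dose in 5% ethanol/10% HPCD/phosphate buffer pH 7.5-8.0, n = 8. One animal was killed at each of 5, 15, 30, 60, 90, 120, 240 and 360 min. EDTA plasma was analysed by turbulent-flow LC-MS/MS. Cmax, half-life and oral bioavailability were taken from the plasma curves, with bioavailability using a parallel i.v. arm.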

[2] = biological target: T1, Peroxisome proliferator-activated receptor alpha (Homo sapiens, UniProt Q07869); experiment: Activity at human liver PPAR alpha expressed in HEK293 cells by PPAR-GAL4 transactivation assay; format: cell-based
T1 sequence (Q07869 whole entry): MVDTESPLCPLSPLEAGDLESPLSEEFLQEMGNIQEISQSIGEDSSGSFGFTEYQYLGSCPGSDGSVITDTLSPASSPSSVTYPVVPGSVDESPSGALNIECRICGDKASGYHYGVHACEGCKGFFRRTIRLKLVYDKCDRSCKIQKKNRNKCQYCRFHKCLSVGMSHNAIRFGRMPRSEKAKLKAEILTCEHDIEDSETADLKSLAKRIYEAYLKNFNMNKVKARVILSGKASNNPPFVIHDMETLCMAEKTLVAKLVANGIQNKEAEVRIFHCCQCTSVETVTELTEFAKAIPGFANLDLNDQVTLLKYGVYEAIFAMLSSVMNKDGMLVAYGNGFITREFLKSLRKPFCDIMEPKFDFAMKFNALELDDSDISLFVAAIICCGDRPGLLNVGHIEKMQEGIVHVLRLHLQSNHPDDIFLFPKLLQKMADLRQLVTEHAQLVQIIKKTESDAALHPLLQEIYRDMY

[3] = biological target: T2, Peroxisome proliferator-activated receptor alpha (Homo sapiens) (UniProt Q07869); experiment: Activity at human liver PPAR alpha expressed in HEK293 cells by GAL4 transactivation assay relative to NNC61-4655; format: cell-based
T2 sequence (whole entry): T1 sequence (Q07869 whole entry)

[4] = biological target: T3, Peroxisome proliferator-activated receptor gamma (Homo sapiens, UniProt P37231); format: cell-based, HEK293
T3 sequence (P37231 whole entry): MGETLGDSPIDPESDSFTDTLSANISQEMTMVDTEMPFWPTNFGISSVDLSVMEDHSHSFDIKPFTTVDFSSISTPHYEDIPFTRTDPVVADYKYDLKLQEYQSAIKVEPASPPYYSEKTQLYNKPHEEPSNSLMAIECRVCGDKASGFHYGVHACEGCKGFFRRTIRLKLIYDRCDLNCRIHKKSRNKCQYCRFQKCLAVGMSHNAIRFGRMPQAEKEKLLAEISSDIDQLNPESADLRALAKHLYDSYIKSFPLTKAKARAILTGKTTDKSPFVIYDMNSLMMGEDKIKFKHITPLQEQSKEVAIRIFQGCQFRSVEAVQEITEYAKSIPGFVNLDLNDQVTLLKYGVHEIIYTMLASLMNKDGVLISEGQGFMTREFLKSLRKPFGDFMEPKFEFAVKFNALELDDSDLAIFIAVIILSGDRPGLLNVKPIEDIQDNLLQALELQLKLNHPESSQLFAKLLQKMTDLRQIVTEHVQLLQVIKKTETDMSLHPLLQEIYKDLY

L6 [5] = experiment: Effect on fatty acid oxidation in rat L6 cells; format: functional, cell-based
Procedure, shortened: (§2)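 Rat L6 myoblasts differentiated 5 days in 2% serum, then treated 42 h with compound (refreshed at 24 h), followed by 6 h with 0.4 mM palmitate containing [9,10-3H]-palmitic acid on 2% fatty-acid-free BSA. Stopped with 10% TCA; released 3H-H2O collected by overnight equilibration at 50 °C and counted.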

L6 [6] = experiment: Effect on increase in fatty acid oxidation in rat L6 cells relative to GW-501516; format: functional; design: concentration or dose not given beside the values; procedure, shortened: as §2
[7] = Plasma Cmax in Sprague-Dawley rat at 0.45 mg/kg, po; format: ADME, organism-based; design: dose 0.45 mg/kg, route oral; procedure, shortened: as §1
[8] = biological target: T4, Peroxisome proliferator-activated receptor delta (Homo sapiens, UniProt Q03181)
T4 sequence (Q03181 whole entry): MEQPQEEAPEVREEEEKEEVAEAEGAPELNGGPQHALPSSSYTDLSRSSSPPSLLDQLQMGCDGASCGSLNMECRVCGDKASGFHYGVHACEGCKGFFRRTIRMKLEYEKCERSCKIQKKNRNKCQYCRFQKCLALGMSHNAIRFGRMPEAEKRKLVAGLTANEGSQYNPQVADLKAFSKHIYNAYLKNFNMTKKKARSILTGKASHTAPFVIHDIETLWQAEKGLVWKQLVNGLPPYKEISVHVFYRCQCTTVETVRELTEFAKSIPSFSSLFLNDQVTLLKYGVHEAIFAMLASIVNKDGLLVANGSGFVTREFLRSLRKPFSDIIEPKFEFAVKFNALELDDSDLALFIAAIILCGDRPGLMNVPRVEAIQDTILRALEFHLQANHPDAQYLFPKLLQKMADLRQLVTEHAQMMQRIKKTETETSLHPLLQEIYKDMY

[9] = Clearance in Sprague-Dawley rat at 0.20 mg/kg, iv; format: ADME, organism-based; design: dose 0.2 mg/kg, route intravenous; details: in vivo, 0.2 mg/kg
Procedure, shortened: (§3)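 Male SD rats dosed once i.v. or p.o. (n = 8 per route), vehicle 5% ethanol, 10% HPCD, phosphate buffer pH 7.5-8.0. One animal sacrificed at each of 5, 15, 30, 60, 90, 120, 240 and 360 min; EDTA plasma analysed by high turbulence LC-MS/MS. Each data point represents one animal.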

[10] = Volume of distribution in Sprague-Dawley rat at 0.20 mg/kg, iv; format: ADME, organism-based; design: dose 0.2 mg/kg, route intravenous; details: in vivo, 0.2 mg/kg, read-out: Vss
Procedure, shortened: (§4)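 Male SD rats received a single p.o. or i.v. dose (n = 8 per route) in 5% ethanol, 10% HPCD and phosphate buffer, pH 7.5-8.0. At 5, 15, 30, 60, 90, 120, 240 and 360 min one rat was sacrificed per time point. EDTA plasma was assayed by high turbulence LC-MS/MS. Cmax and bioavailability were taken from oral dosing; volume of distribution is at steady state.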

[11] = Oral bioavailability in Sprague-Dawley rat at 0.45 mg/kg; format: ADME, organism-based; details: in vivo; procedure, shortened: as §1
[12] = Clearance in Sprague-Dawley rat at 1.18 mg/kg, iv; format: ADME, organism-based; design: dose 1.18 mg/kg, route intravenous; details: in vivo; procedure, shortened: as §3
[13] = Volume of distribution in Sprague-Dawley rat at 1.18 mg/kg, iv; format: ADME, organism-based; design: dose 1.18 mg/kg, route intravenous; details: in vivo, read-out: Vss; procedure, shortened: as §4
[14] = Half life in Sprague-Dawley rat at 2.35 mg/kg, po; format: ADME, organism-based; design: dose 2.35 mg/kg, route oral; details: in vivo; procedure, shortened: as §3
[15] = Plasma Cmax in Sprague-Dawley rat at 2.35 mg/kg, po; format: ADME, organism-based; design: dose 2.35 mg/kg, route oral; procedure, shortened: as §4
[16] = Oral bioavailability in Sprague-Dawley rat at 2.35 mg/kg; format: ADME, organism-based; details: in vivo; procedure, shortened: as §4
[17] = Half life in Sprague-Dawley rat at 0.43 mg/kg, po; format: ADME, organism-based; design: dose 0.43 mg/kg, route oral; details: in vivo; procedure, shortened: as §3
[18] = Plasma Cmax in Sprague-Dawley rat at 0.43 mg/kg, po; format: ADME, organism-based; design: dose 0.43 mg/kg, route oral; procedure, shortened: as §4
[19] = Clearance in Sprague-Dawley rat at 1.08 mg/kg, iv; format: ADME, organism-based; design: dose 1.08 mg/kg, route intravenous; details: in vivo; procedure, shortened: as §3
[20] = Volume of distribution in Sprague-Dawley rat at 1.08 mg/kg, iv; format: ADME, organism-based; design: dose 1.08 mg/kg, route intravenous; details: in vivo, read-out: Vss; procedure, shortened: as §4
[21] = Half life in Sprague-Dawley rat at 2.29 mg/kg, po; format: ADME, organism-based; design: dose 2.29 mg/kg, route oral; details: in vivo; procedure, shortened: as §3
[22] = Plasma Cmax in Sprague-Dawley rat at 2.29 mg/kg, po; format: ADME, organism-based; design: dose 2.29 mg/kg, route oral; procedure, shortened: as §4
[23] = Oral bioavailability in Sprague-Dawley rat at 2.29 mg/kg; format: ADME, organism-based; details: in vivo; procedure, shortened: as §4

Structure (SMILES)	half-life [1]	Efficacy [3]	Cmax [7]	EC50 [8]	clearance [9]	Vd [10]	EC50 [2]	EC50 [4]	EC50 (L6 [5])	Activity (L6 [6])	further results
O=C(O)Cc1cccc(OCC=C(c2ccc(Br)cc2)c2ccc(Br)cc2)c1	2.55 h	> 19%	419 ng/mL	830 nM			> 10000 nM	> 10000 nM	224 nM	78%	
CC(C)(Oc1ccc(C(=O)c2ccc(Cl)cc2)cc1)C(=O)O [FENOFIBRIC ACID]		> 94%		> 10000 nM			> 10000 nM		3000 nM	70%	
O=C(O)Cc1ccc(OCC=C(c2ccc(Br)cc2)c2ccc(Br)cc2)c(Cl)c1	3.02 h	< 10%	241 ng/mL	2300 nM	7 mL/min/kg	1.4 L/kg			379 nM	85%	bioavailability [11]: 130%
CN(CCOc1ccc(CC2SC(=O)NC2=O)cc1)c1ccccn1 (configuration not stated) [ROSIGLITAZONE]		> 24%							5000 nM	58%	
Cc1cc(SCC=C(c2ccc(Br)cc2)c2ccc(Br)cc2)ccc1OCC(=O)O		> 22%		17 nM			> 10000 nM	> 10000 nM	3 nM	75%	clearance [12]: 10 mL/min/kg; Vd [13]: 0.9 L/kg; half-life [14]: 2.52 h; Cmax [15]: 887 ng/mL; bioavailability [16]: 95%
CCO[C@@H](Cc1ccc(OCC=C(c2ccc(Br)cc2)c2ccc(Br)cc2)cc1)C(=O)O		93%		540 nM			390 nM	590 nM			clearance [19]: 21.4 mL/min/kg; Vd [20]: 2.3 L/kg; half-life [21]: 1.42 h; Cmax [22]: 554 ng/mL; bioavailability [23]: 78%

Further lines, with some results ahead:

half-life [1]	Efficacy [3]	Cmax [7]	EC50 [8]	clearance [9]	Vd [10]	Structure (SMILES)	EC50 [2]	EC50 [4]	EC50 (L6 [5])	Activity (L6 [6])	further results
	> 12%		520 nM			O=C(O)CCc1ccc(OCC=C(c2ccc(Br)cc2)c2ccc(Br)cc2)cc1	> 10000 nM		212 nM	69%	
	> 14%		1100 nM	6 mL/min/kg	1.4 L/kg	O=C(O)Cc1ccc(OCC=C(c2ccc(Br)cc2)c2ccc(Br)cc2)cc1	> 10000 nM		204 nM	62%	half-life [17]: 7.45 h; Cmax [18]: 252 ng/mL
15.9 h	< 10%	51 ng/mL	5900 nM	27 mL/min/kg	5.3 L/kg	O=C(O)CCc1cccc(OCC=C(c2ccc(Br)cc2)c2ccc(Br)cc2)c1			615 nM	59%	
